Series [1] deals with T1, Collagenase 3 (Homo sapiens, UniProt P45452). Put plainly: Inhibition of full-length recombinant human MMP-13 assessed as prevention of bovine type-2 collagen degradation at 10 uM after 18 hrs by cartilage explant assay. An outline of the steps:
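Bovine articular cartilage pieces (~3 mm2) were made nonviable by three freeze–thaw cycles in LN2 and trypsin-digested for 4 h to remove aggrecan. They were then incubated with 100 nM MMP-13 ± compound for 18 h at 37 °C, 5% CO2, in triplicate at a single concentration. Released collagen fragments were measured by C1,2C ELISA and normalized to undigested and MMP-13-digested controls.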

The target in series [2] is Beta-secretase 1 (Homo sapiens) (UniProt P56817). The series is described as follows: Inhibition of recombinant human BACE1 using SEVNLDAEFRKKRR substrate at up to 5 uM after 3 hrs. An outline of the steps:
(§1)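 Outsourced microfluidic protease panel. Compound was preincubated with each protease for 30 min at 25 °C, then peptide substrate was added for 3 h at 25 °C and quenched with SDS/EDTA/iodoacetate. Substrate-to-product conversion was measured on LabChip. Compounds were tested singly in a 12-point 3-fold dilution series, top 20 μM (5 μM for two reference compounds).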

In another series the target is T2, Caspase-2 (Homo sapiens) (UniProt P42575).
T2 sequence (whole entry): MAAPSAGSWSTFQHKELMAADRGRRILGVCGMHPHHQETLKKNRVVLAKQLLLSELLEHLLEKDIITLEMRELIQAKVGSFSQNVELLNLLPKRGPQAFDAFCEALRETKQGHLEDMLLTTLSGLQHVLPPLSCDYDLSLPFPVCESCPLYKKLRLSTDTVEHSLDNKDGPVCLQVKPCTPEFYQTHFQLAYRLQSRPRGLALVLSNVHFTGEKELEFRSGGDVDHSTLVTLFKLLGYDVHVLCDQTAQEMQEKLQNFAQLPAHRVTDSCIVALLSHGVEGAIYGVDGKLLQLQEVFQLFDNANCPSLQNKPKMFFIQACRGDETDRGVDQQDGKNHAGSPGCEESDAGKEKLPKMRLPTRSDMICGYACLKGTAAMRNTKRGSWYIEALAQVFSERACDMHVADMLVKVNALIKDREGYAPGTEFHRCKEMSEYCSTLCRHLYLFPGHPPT
Put plainly: Inhibition of recombinant human caspase 2 using DEVDAA substrate at up to 5 uM after 3 hrs. The gist of the method:
as §1

For a further series, the target named is T3, Caspase-3 (Homo sapiens) (UniProt P42574).
T3 sequence (whole entry): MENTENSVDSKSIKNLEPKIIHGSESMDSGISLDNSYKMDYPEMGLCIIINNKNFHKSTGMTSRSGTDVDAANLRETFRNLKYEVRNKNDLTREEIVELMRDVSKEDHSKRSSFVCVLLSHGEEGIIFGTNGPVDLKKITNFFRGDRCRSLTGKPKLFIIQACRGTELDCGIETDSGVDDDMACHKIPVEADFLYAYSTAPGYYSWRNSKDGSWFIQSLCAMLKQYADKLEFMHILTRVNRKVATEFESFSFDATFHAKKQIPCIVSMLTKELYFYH
Put plainly: Inhibition of recombinant human caspase 3 using DEVDAA substrate at up to 5 uM after 3 hrs. An outline of the steps:
as §1

The target of another series is T4, Caspase-6 (Homo sapiens) (UniProt P55212).
T4 sequence (whole entry): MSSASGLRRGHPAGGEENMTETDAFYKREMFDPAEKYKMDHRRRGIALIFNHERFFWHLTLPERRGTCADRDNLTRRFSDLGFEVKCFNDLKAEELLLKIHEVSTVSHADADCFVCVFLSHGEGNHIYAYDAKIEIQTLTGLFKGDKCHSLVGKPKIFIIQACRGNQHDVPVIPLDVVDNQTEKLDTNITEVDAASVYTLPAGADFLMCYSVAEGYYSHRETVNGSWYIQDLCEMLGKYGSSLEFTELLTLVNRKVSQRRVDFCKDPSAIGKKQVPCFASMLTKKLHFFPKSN
The series is described as follows: Inhibition of recombinant human caspase 6 using VEHDGG substrate at up to 5 uM after 3 hrs. An outline of the steps: as §1

In series [3] the target is Procathepsin L (Homo sapiens) (UniProt P07711). Put plainly: Inhibition of recombinant human cathepsin L using GGALRAG substrate at up to 5 uM after 3 hrs. An outline of the steps: (§2)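 In this microfluidic protease panel, enzyme and compound were preincubated 30 min at 25 °C. The peptide substrate was added and the reaction was incubated 3 h at 25 °C, then quenched (SDS, EDTA, iodoacetate). Activity was read as % substrate converted to product. Dose–response was singlicate, 12-point 3-fold dilutions spanning 5 μM to 0.028 nM. IC50 was the concentration leaving 50% activity relative to no-compound control.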
Sequence of Procathepsin L (Homo sapiens) (P07711 114-333 limits assumed): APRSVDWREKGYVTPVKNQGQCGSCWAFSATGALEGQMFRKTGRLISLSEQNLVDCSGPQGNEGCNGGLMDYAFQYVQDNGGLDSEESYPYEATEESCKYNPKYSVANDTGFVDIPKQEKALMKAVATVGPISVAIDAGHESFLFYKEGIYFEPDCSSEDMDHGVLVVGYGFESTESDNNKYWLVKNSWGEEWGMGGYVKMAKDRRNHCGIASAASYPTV

In series [4] the target is Coagulation factor X (Homo sapiens) (UniProt P00742). The series is described as follows: Inhibition of recombinant human factor 10a using ALPRTMFIQ substrate at up to 5 uM after 3 hrs. An outline of the steps:
as §2

Another series addresses Furin (Homo sapiens) (UniProt P09958). The series is described as follows: Inhibition of recombinant human furin using RRVKRSLD substrate at up to 5 uM after 3 hrs. An outline of the steps:
as §2

Another series addresses Cytochrome P450 2C19 (Homo sapiens, UniProt P33261). Put plainly: (§3) Inhibition of CYP2C19 (unknown origin) using (S)-mephentoin substrate at 20 uM. The format is ADME. The settings on record: 20 µM. An outline of the steps:
(§4)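 Human liver microsomes with probe substrate and an NADPH-regenerating system in 0.1 M potassium phosphate pH 7.4 at 37 °C, run in duplicate. Inhibitor at 0–20 μM (0–2.5 μM for one compound), eight concentrations. Reactions were stopped with acetonitrile/formic acid containing isotope-labelled internal standard, and metabolite area ratios were compared with and without inhibitor. IC50 was taken by linear interpolation between bracketing concentrations.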

A further series addresses CYP3A4 (Homo sapiens, UniProt P08684). Put plainly: Inhibition of CYP3A4 (unknown origin) using midazolam substrate at 20 uM. The format is ADME. As to conditions: probe midazolam. The gist of the method:
as §4

The target of series [5] is T5, Cytochrome P450 3A4 (Homo sapiens, UniProt P08684). The series is described as follows: Inhibition of CYP3A4 (unknown origin) using testosterone substrate at 20 uM. The format is ADME. The gist of the method: as §4
T5 sequence (P08684 whole entry): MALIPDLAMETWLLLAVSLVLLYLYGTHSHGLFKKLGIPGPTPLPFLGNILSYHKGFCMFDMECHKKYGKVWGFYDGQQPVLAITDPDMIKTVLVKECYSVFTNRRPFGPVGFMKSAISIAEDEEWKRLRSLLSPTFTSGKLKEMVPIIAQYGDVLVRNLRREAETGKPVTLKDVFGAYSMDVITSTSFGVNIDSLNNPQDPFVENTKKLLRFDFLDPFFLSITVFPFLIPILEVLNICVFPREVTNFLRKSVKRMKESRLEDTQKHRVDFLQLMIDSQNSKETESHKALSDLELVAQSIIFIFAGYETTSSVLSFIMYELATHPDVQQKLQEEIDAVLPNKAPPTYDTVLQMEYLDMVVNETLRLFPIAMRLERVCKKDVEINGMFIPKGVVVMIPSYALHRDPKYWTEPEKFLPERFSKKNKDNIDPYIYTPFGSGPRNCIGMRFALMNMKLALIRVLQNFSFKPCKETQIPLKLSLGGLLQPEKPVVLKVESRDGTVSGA
For another series, the target named is CYP2B6 (Homo sapiens, UniProt P20813). Put plainly: Inhibition of CYP2B6 (unknown origin) using bupropion substrate at 2.5 uM. The settings on record: probe bupropion. The series is classed as ADME. An outline of the steps:
as §4

For another series, the target named is CYP2C9 (Homo sapiens, UniProt P11712). The series is described as follows: Inhibition of CYP2C9 (unknown origin) using diclofenac substrate at 2.5 uM. The series is classed as ADME. The settings on record: probe diclofenac. An outline of the steps:
as §4

For series [6], the target named is T1, Collagenase 3. Put plainly: Non-competitive inhibition of full-length recombinant human MMP-13 assessed as fTHP-15 substrate hydrolysis.
In a further series the test system is Liver. The series is described as follows: Half life in mouse liver microsomes by LC-MS/MS analysis. The series is classed as ADME. The gist of the method: (§5)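 Compound at 1 μM with 1 mg/mL liver microsomes in 100 mM potassium phosphate pH 7.4 at 37 °C with shaking. Reaction started with 1 mM NADPH (final). Aliquots were taken at 0, 5, 10, 20, 40 and 60 min and quenched in acetonitrile. Parallel incubations without NADPH were run.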
(In general: Microsomes from liver hold many membrane-bound enzymes, among them those of drug oxidation.)

A further series concerns Liver microsome. The series is described as follows: Half life in rat liver microsomes by LC-MS/MS analysis. The format is ADME. An outline of the steps:
as §5

Series [7] has as its target T5, Cytochrome P450 3A4. Put plainly: Inhibition of CYP3A4 (unknown origin) using testosterone substrate. The format is ADME. The gist of the method: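 Reactions stopped with acetonitrile/0.1% formic acid plus labelled internal standard. Metabolite measured by LC-MS area ratio. IC50 by linear interpolation.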
For a further series, the target named is CYP2C19 (Homo sapiens, UniProt P33261). The description is as §3. The settings on record: probe (S)-mephentoin. The format is ADME. The gist of the method: as §4
Sequence of CYP2C19 (P33261 whole entry): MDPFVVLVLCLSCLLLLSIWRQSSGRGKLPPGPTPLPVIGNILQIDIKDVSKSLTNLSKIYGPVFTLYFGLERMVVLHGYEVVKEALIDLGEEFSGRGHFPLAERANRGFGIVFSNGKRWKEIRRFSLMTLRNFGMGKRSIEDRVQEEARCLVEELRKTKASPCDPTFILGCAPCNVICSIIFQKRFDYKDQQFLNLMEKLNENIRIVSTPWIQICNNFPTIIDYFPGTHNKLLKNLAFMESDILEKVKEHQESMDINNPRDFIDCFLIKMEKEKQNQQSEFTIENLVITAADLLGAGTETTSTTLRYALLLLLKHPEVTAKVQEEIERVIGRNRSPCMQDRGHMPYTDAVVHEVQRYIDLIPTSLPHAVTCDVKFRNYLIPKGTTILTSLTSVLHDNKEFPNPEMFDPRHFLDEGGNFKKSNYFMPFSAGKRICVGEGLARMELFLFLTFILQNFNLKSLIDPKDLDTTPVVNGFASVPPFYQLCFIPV

The structures appear in SMILES notation. Where only a bound is given, the exact number is not on record here.

Sequence of Coagulation factor X (Homo sapiens) (P00742 41-179 limits assumed): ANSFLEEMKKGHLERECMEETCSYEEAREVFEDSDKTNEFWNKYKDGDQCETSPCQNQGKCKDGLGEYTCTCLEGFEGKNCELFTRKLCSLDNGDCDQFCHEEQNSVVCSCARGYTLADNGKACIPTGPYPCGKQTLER
Sequence of Coagulation factor X (Homo sapiens) (P00742 235-488 limits assumed): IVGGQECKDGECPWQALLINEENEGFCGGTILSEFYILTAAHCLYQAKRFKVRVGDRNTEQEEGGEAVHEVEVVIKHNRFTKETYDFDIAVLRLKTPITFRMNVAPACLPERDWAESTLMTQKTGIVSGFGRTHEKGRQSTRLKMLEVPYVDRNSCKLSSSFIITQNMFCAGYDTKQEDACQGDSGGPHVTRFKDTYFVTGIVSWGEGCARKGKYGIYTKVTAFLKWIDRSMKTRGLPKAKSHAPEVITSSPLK
Sequence of CYP3A4 (P08684 whole entry): as the sequence (P08684 whole entry) above
Sequence of Beta-secretase 1 (Homo sapiens) (P56817 whole entry): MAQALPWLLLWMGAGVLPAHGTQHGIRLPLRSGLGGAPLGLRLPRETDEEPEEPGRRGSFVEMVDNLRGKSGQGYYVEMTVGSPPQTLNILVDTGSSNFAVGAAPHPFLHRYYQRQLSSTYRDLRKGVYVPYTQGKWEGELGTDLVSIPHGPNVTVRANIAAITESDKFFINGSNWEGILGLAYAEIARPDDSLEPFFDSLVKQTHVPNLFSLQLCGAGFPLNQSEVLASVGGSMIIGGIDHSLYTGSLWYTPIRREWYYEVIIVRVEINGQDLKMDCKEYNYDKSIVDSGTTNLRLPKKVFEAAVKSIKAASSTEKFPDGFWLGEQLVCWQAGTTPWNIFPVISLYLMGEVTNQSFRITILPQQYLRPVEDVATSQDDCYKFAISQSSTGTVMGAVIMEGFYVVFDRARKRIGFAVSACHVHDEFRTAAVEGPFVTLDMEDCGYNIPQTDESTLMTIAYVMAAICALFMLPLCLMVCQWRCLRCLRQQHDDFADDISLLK
Sequence of Furin (Homo sapiens) (P09958 whole entry): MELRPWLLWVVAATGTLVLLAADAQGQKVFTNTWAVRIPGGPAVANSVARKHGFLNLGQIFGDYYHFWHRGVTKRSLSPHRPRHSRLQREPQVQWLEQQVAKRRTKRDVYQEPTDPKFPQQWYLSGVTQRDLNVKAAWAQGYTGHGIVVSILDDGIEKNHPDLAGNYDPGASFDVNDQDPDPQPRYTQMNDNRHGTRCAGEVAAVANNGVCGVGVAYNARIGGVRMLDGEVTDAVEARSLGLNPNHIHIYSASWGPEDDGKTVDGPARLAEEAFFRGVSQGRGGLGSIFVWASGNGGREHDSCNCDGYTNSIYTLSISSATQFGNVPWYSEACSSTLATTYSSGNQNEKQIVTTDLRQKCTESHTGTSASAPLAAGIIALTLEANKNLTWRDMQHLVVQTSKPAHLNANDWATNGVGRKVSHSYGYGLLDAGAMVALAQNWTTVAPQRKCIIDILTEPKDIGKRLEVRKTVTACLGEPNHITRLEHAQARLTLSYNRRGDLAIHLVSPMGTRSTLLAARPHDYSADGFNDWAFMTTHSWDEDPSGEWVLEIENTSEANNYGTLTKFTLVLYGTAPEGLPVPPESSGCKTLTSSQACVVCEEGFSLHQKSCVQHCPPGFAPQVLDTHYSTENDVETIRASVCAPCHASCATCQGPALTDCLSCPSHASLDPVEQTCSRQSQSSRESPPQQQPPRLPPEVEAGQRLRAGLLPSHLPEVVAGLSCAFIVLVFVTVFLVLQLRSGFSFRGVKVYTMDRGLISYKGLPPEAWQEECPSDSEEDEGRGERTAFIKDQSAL
Sequence of CYP2C9 (P11712 whole entry): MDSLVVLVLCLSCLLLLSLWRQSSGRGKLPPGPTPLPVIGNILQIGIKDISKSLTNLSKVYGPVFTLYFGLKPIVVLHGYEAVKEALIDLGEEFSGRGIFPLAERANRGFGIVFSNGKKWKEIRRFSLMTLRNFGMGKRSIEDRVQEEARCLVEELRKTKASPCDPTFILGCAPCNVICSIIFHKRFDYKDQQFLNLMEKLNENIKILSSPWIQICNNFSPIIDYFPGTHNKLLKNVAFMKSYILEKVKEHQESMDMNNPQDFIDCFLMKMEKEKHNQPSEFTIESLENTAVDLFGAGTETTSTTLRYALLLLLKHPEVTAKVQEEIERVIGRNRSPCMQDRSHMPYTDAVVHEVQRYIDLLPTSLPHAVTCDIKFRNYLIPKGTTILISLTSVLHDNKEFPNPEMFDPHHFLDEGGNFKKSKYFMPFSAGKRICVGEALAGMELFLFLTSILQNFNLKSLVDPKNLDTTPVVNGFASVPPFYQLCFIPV
Sequence of CYP2B6 (P20813 whole entry): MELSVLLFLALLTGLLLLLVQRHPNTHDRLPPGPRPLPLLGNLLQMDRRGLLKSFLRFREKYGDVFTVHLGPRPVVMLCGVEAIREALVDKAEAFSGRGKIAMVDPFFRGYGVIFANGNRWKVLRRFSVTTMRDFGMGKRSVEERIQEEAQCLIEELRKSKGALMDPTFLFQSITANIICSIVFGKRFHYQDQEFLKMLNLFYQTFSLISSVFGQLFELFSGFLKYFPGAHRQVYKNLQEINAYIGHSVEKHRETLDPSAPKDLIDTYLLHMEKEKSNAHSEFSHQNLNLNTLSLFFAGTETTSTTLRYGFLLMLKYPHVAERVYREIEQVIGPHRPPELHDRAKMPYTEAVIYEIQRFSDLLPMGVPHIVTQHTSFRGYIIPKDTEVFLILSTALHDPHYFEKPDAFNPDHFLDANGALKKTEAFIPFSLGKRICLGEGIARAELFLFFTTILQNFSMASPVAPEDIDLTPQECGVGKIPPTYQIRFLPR
Sequence of Cytochrome P450 2C19 (P33261 whole entry): as the sequence (P33261 whole entry) above

As for `Cc1ccc(CSc2nc(O)c3c(n2)CCC3)cc1`, at Collagenase 3 [1], the inhibition amounted to 59%.

For the compound `Cc1cc(CNC(=O)c2cc(C(=O)NCc3ccc(F)c(C)c3)ncn2)ccc1F`, the inhibition (in series [2]; on Caspase-2 (Homo sapiens); at Caspase-3 (Homo sapiens); on Caspase-6 (Homo sapiens); in series [3]; in series [4]) was less than 10% throughout. For the same compound, the inhibition on Furin (Homo sapiens) is less than 10%. The inhibition (INH) on Cytochrome P450 2C19 and on Cytochrome P450 3A4 [5] was more than 10% throughout. On CYP3A4, the inhibition at 20 µM was less than 50%.

As for `Cn1c(=O)n(Cc2ccc(C(=O)O)cc2)c(=O)c2cc(C#CCc3ccccc3)ccc21`, the inhibition (in series [2]; on Caspase-2 (Homo sapiens); at Caspase-3 (Homo sapiens); at Caspase-6 (Homo sapiens); in [3]; in series [4]) was less than 10% each time. Besides, the inhibition at Furin (Homo sapiens) is less than 10%. The inhibition at 2.5 µM at CYP2B6 and against CYP2C9 was less than 50% each time.

As for `Oc1nc(SCc2ccc(Cl)cc2)nc2c1CCC2`, the half-maximal inhibitory concentration (IC50) on Collagenase 3 [6] was 3.4 µM; against Cytochrome P450 3A4 [7], more than 20 µM. The figures for the t1/2 with Liver and in the series with Liver microsome were 1.3 min and 6.8 min, respectively.

Regarding `COC(=O)c1ccc(CSc2nc3c(c(=O)[nH]2)CCC3)cc1`, the IC50 at Collagenase 3 [6] is 2.8 µM; on Cytochrome P450 3A4 [7] it was more than 20 µM. In addition, the inhibition at Collagenase 3 [1] stood at 38%. In addition, the t1/2 is on record as 2 min with Liver and 1.8 min in the series with Liver microsome. The inhibition at 20 µM against CYP2C19 and at CYP3A4 was less than 50% each time. Besides, on Cytochrome P450 3A4 [5], the “inhibition (INH)” value is recorded as less than 50%.

As usually defined, the inhibition is the percentage by which the read-out fell short of the control. In general, IC50 refers to the concentration at which inhibition is half-maximal.

The record behind these values is ChEMBL document CHEMBL3352788, “Characterization of selective exosite-binding inhibitors of matrix metalloproteinase 13 that prevent articular cartilage degradation in vitro” (J Med Chem, 2014).
